This is an account of results in ChEMBL document CHEMBL4033743, “Design, synthesis, and structure-activity relationships of pyrimido[4,5-b]indole-4-amines as microtubule depolymerizing agents that are effective against multidrug resistant cells” (Bioorg Med Chem Lett, 2017).

Assay [1] is described as follows: Ratio of EC50 for induction of microtubule depolymerization in rat A10 cells to IC50 for antiproliferative activity against human MDA-MB-435 cells.
The nature of assay [2]: Induction of microtubule depolymerization in rat A10 cells assessed as cellular microtubule loss incubated for 18 hrs by indirect immunofluorescence assay. It counts as cell-based. Conditions: A10, 18 h. A digest of the protocol: (§1)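 Cellular microtubule loss was scored. EC50 was defined as the concentration causing 50% loss of cellular microtubules.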
The species entered for assay [3] is Bos taurus. Kind of assay: Inhibition of [3H]colchicine binding to bovine brain tubulin at 5 uM.
For assay [4], the system named is HeLa. Kind of assay: Antiproliferative activity against human HeLa cells expressing beta3-tubulin by SRB assay. In kind it is functional, cell-based. Summed up: (§2)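 Antiproliferative IC50s were measured by SRB assay in isogenic cell-line pairs. For Pgp-mediated resistance, the pair was parental SK-OV-3 ovarian cancer cells and Pgp-expressing SK-OV-3 MDR-1-M6/6 cells. For βIII-tubulin-mediated resistance, the pair was parental HeLa cells and βIII-tubulin-expressing HeLa cells.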
Background: In SRB staining, fixed cells bind dye roughly in proportion to their protein.

Assay [5] relates to MDA-MB-435. Description: Antiproliferative activity against human MDA-MB-435 cells by SRB assay. In kind it is functional, cell-based. A digest of the protocol: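 Proliferation of MDA-MB-435 melanoma cells was read by sulforhodamine B (SRB) assay. IC50 was taken as the concentration causing 50% inhibition of proliferation.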
Assay [6] concerns SK-OV-3. Kind of assay: Antiproliferative activity against human SKOV3 cells by SRB assay. It counts as functional, cell-based. A digest of the protocol:
as §2

Assay [7] has as its system HeLa. Kind of assay: Antiproliferative activity against human HeLa cells by SRB assay. In kind it is functional, cell-based. A digest of the protocol:
as §2

Assay [8] is described as follows: Inhibition of bovine brain tubulin assembly. Also on record: species or system Bos taurus.
In assay [9] the test system is HeLa. Kind of assay: Resistance index, ratio of IC50 for antiproliferative activity against human HeLa cells expressing beta3-tubulin cells to IC50 for antiproliferative activity against human HeLa cells. It counts as functional. A digest of the protocol: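 Relative resistance (Rr) was calculated as the SRB IC50 in βIII-tubulin-expressing HeLa cells divided by the SRB IC50 in parental HeLa cells.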

Assay [10] is described as follows: Antiproliferative activity against human SKOV3-MDR1-M6/6 cells by SRB assay. In kind it is functional, cell-based. A digest of the protocol:
as §2

Assay [11] is described as follows: Resistance index, ratio of IC50 for antiproliferative activity against human SKOV3-MDR1-M6/6 cells to IC50 for antiproliferative activity against human SKOV3 cells. In kind it is functional. A digest of the protocol:
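Relative resistance (Rr) was calculated as the SRB IC50 in Pgp-expressing SK-OV-3 MDR-1-M6/6 cells divided by the SRB IC50 in parental SK-OV-3 cells.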

Assay [12] is filed under the species Rattus norvegicus. Description: Induction of microtubule depolymerization in rat A10 cells assessed as cellular microtubule loss up to 40 uM incubated for 18 hrs by indirect immunofluorescence assay. In kind it is cell-based. A digest of the protocol:
as §1

Broadly, the EC50 is the concentration needed to bring the measured effect to its halfway point. A word on the inhibition: it is the percentage by which the read-out fell short of the control. A lower inhibition goes with a response near the control. By IC50 is commonly meant the concentration that inhibits the measured activity by half. Low values mean greater potency in that assay, high ones weaker potency in that assay.

The source made the active and inactive calls.

In the case of `COc1ccc(N(C)c2ncnc3[nH]c4ccccc4c23)cc1`, the Ratio in [1] worked out at 9.2. Also, the EC50 in [2] is 1200 nM. The molecule further had an inhibition in assay [3] of 62%. The IC50 in [4] amounted to 99.5 nM; in [5] it was 130 nM; in assay [6] it was 173 nM; in assay [7] it was 142 nM; in assay [8], 2300 nM; in assay [10], 224 nM. Besides, the “Ratio IC50” value in [9] came out at 0.8; in [11], 1.4.
With `COc1ccc2c(c1)CCCN2c1nc(N)nc2[nH]c3ccccc3c12`, in assay [1], the Ratio is on record as 2.8. In addition, in assay [2], the EC50 worked out at 150 nM. This molecule yielded an inhibition in assay [3] of 71%. Moreover, the IC50 in [4] worked out at 87 nM; in assay [5] it was 54.4 nM; in assay [6] it was 83.2 nM; in assay [7], 72.1 nM; in assay [8], 2200 nM; in assay [10], 135 nM. The figures for the “Ratio IC50” value in assay [9] and in assay [11] were 1.2 and 1.6, respectively.
On to `COc1ccc(N(C)c2nc(N)nc3[nH]c4cccc(Cl)c4c23)cc1`, for which the outcome in assay [12] was inactive. This molecule also registered a half-inhibitory concentration (IC50) in assay [5] of 3900 nM.
In the case of `CSc1ccc(N(C)c2nc(N)nc3[nH]c4ccccc4c23)cc1`, in assay [1], the Ratio is recorded as 12. The EC50 in assay [2] worked out at 1100 nM. Further, in [3], the inhibition is 67%. The IC50 in assay [4] came out at 78.4 nM; in assay [5], 89.1 nM; in [6], 156 nM; in assay [7] it was 118 nM; in assay [8], 2300 nM; in [10], 160 nM. The “Ratio IC50” value in assay [9] was found to be 0.7; in assay [11], 1.
For the molecule `COc1ccc(N(C)c2nc(N)nc3[nH]c4cccc(C)c4c23)cc1`, the Ratio in assay [1] was 6.5. Besides, the 50% effective concentration (EC50) in assay [2] turned out to be 1400 nM. Further, in [5], the IC50 is 220 nM.
As to `COc1ccc2c(c1)CCCN2c1nc(N)nc2[nH]c3cccc(Cl)c3c12`, the Ratio in assay [1] was determined as 15. Besides, the EC50 in assay [2] turned out to be 3700 nM. Further, in [5], the IC50 was 271 nM.
Turning to `COc1ccc(N(C)c2nc(C)nc3[nH]c4ccccc4c23)cc1`, the Ratio in [1] was determined as 3.8. The EC50 in [2] turned out to be 130 nM. Moreover, the inhibition in [3] worked out at 67%. Further, the IC50 is 31.8 nM in [4]; 33.9 nM in assay [5]; 60.5 nM in assay [6]; 50.5 nM in [7]; 1200 nM in assay [8]; 78 nM in assay [10]. Besides, the “Ratio IC50” value in [9] was found to be 0.6; in assay [11], 1.3.
